High-throughput results as filed in PubChem.
Sampled rows, rich in hits. Any-hit rate of the full collection: about 2.2%.
TDP2 inh: TDP2 (human) inhibition, absorbance primary screen; recombinant TDP2, T5PNP hydrolysis, p-nitrophenol absorbance 415 nm; inhibition, % at 12.8 µM; 370,000 compounds, 0.34% hits; AID 720702;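 active means inhibition above the mean of all tested compounds plus 3 SD, set per campaign, cut at about 25% in these data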;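 further: 0% = DMSO with enzyme and 100% = buffer with substrate but no TDP2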
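Incubation: 2 h at 37 °C; Test system: recombinant human TDP2; Quantity: enzyme 120 nM; Read-out basis: percent inhibition; Medium: 50 mM Tris-HCl pH 7.5 with Mg2+, KCl, DTT, BSA; Repeats: single replicate; Compound: 12.8 µM single point, 1% DMSO; Signal: epi absorbance; Reagent: 5 mM T5PNP chromogenic substrate; Benchmarks: no-enzyme high, DMSO-plus-enzyme low.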
HTRA1 inhibitor: inhibitors of human serine peptidase HTRA1; Q92743; recombinant HTRA1, FP-rhodamine activity-based probe, fluorescence polarization; inhibition, % at 5.96 µM; 340,000 compounds, 0.5% hits; AID 504803; in the data active means inhibition above about 36%;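 further: 0% = enzyme with DMSO and 100% = wells lacking enzyme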
mABHD4 FP: inhibitors of mouse ABHD4. Q8VD66. purified mABHD4, FP-Rh probe fluorescence polarization. inhibition, % at 8.92 µM. 370,000 compounds, 0.54% hits. AID 720543;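 active means inhibition exceeding the mean over every tested compound plus 3 SD, cut at about 30% in these data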;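 further: 0% = plate median of compound wells and 100% = S159A mutant with DMSO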
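system = mouse ABHD4 enzyme, wild type | medium = HEPES pH 7.0, NaCl, Pluronic buffer | also added = FP-Rh probe | incubation = Enzyme–compound pre-incubation 45 min, then probe 60 min, both 25 °C | technique = fluorescence polarization, excitation 525 nm, emission 598 nm, BODIPY TMR filters | controls = S159A mutant high control, sample median low control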
TCR CD3 inh: human TCR-CD3 binding inhibition; TAMRA-labeled TCR probe fluorescence, biochemical; inhibition, % at 9.4 µM; 360,000 compounds, 0.37% hits; AID 651800; in the data active means inhibition above about 19%;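 further: recombinant mutant TCR 2C K166C tagged with TAMRA read by polarization; 0% = receptor in buffer alone and 100% = receptor with positive control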
SIAE inh: inhibitors of human sialic acid acetylesterase SIAE. 370,000 compounds, 0.69% hits. SIAE FP-Rh probe binding, fluorescence polarization. Q9HAT2. AID 1053197. inhibition, % at 9.66 µM;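 active means inhibition above a cutoff: mean of compounds within the control limits plus 3 SD of those, cut at about 17% in these data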;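 further: 0% = plate median of compound wells and 100% = probe without SIAE protein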
Target sequence (Q9HAT2 whole entry, looked up): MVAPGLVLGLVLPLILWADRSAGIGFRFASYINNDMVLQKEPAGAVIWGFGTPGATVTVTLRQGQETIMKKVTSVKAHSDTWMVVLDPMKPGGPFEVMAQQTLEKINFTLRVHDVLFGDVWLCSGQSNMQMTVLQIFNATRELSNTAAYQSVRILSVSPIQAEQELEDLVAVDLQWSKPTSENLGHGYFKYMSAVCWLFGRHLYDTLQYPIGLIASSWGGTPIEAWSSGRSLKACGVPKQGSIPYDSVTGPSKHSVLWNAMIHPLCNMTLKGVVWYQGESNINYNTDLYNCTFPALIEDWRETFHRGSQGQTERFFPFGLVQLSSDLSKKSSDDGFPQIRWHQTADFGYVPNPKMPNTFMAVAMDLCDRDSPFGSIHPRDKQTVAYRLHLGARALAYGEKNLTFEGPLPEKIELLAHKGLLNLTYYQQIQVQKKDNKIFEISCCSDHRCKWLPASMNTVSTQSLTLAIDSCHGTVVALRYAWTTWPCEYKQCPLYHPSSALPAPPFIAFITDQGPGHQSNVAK
LEDGF integ inh: blocks HIV-1 LEDGF/p75-dependent DNA integration | TR-FRET IN-LEDGF/p75 DNA integration, Eu/Cy5 | inhibition, % at 3.7 µM | 370,000 compounds, 0.64% hits | AID 743269;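 active means inhibition above the screen-wide mean plus 3 SD, cut at about 13% in these data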;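 further: signal is the Cy5 over europium emission ratio at 671 and 618 nm; 0% = plate median of compound wells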
HTRA1 conf: HTRA1 (human) inhibition, confirmation | shares compounds with HTRA1 inhibitor | recombinant HTRA1, FP-rhodamine activity-based probe, fluorescence polarization | inhibition, % at 5.96 µM | 1,600 compounds, 66% hits | AID 540248;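 active means mean inhibition over three repeats above a set limit taken from the earlier primary screen, cut at about 37% in these data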;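 further: 0% = HTRA1 with DMSO and 100% = wells lacking HTRA1; inhibitors block probe binding so polarization drops and inhibition rises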
* hit, by the source's call; / = no result shown.

SMILES	TDP2 inh	HTRA1 inhibitor	mABHD4 FP	TCR CD3 inh	SIAE inh	LEDGF integ inh	HTRA1 conf
CCN(C(=O)COC(=O)c1ccc(=O)n(Cc2ccccc2)n1)C1CCCCC1	2	-11	1	3	-3	0	/
CCCCn1c(SCC(=O)c2ccc(O)c(O)c2)nc2ccsc2c1=O	/	59*	/	/	/	/	61*
NC(=S)NN=Cc1nccc2c(C(F)(F)C(F)(F)C(F)(F)F)cccc12	1	68*	18	-1	3	0	64*
O=C(NC(C(=O)N/N=C/c1c2ccccc2cc2ccccc12)c1n[nH]c(=O)c2ccccc12)c1ccccc1 (configuration not stated)	-14	40*	-16	6	-32	0	-72
Cc1ccc(-c2nn(-c3ccccc3)cc2C(=O)N2CCOCC2)cc1	4	36*	-1	7	5	0	-5
O=C(CSc1nnc(-c2cccs2)o1)c1ccc(F)cc1	-3	/	-1	/	-1	-1	/
CS(=O)(=O)N(CC(=O)N1CCN(Cc2ccccc2)CC1)c1ccccc1F	4	-2	5	8	-1	0	/
CCCNCC(=O)Nc1sc2c(c1C(=O)Nc1c(C)n(C)n(-c3ccccc3)c1=O)CCCC2	-3	10	-3	-11	-2	7	/
COc1ccc(NC2=C(c3ccc(OC)cc3)C(=O)c3ccccc32)cc1	-10	1	6	-5	7	-2	/
COc1ccc2nc(NN=C(C)c3ccccn3)cc(C)c2c1	2	55*	-13	1	-2	3	67*
CCn1c(C)nc2cc(C(=O)N/N=C(\C)c3ccc(OC)cc3O)ccc21	-5	40*	9	-1	-1	0	34
O=[N+]([O-])c1cc(F)c2cccnc2c1O	6	55*	16	1	9	-4	48*
Clc1ccc2nc(-c3ccccn3)c(Nc3ccc4c(c3)OCO4)n2c1	-7	58*	6	7	7	-2	60*
COc1ccccc1CC(=O)NCCN1C(=O)C2C3C=CC(C3)C2C1=O (configuration not stated)	-1	/	0	/	-5	-2	/
CCOc1ccc(N=Cc2ccc(N(C)C)cc2)c(O)c1	/	57*	/	/	/	/	57*
CCOC(=O)[C@]12CCCCC/C=C\1N(CCc1ccc(Cl)cc1)C(=O)[C@H]2CC(=O)N1CCC(c2ccccc2)CC1	4	/	-5	/	1	0	/
Cc1sc2ncnc(N/N=C/c3ccccc3O)c2c1C	-7	60*	22	-1	3	0	61*
O=C(N/N=C/c1ccc(-c2ccc(S(=O)(=O)Nc3ncccn3)cc2)o1)c1cc2ccccc2cc1O	-15	57*	1	18	10	10	66*
CCOc1ccc(-n2c(SCC(=O)Nc3ccc(S(=O)(=O)Nc4nccs4)cc3)nnc2-c2ccccc2)cc1	2	/	-54	/	-44	0	/
C=CCOc1ccc(/C=C/C(=O)OCC(=O)NNC(=O)c2ccccc2F)cc1	-10	-1	-15	-3	-15	1	/
Cc1ccc(S(=O)(=O)Oc2ccccc2N2C(=O)C3C4CCC(C4)C3C2=O)cc1 (configuration not stated)	3	-6	0	-4	5	-4	/
COc1cccc(/C=N/Nc2ncnc3c2ncn3Cc2ccccc2)c1O	-12	41*	25	17	3	-3	47*
O=C1CSC(=S)N1N=Cc1c[nH]c2ccc(Br)cc12	4	56*	25	-10	-14	3	60*
CCCCn1c(/C=C/c2ccco2)nc2ccccc21	5	5	2	0	-2	1	/
CC(C)C[C@@H]1COc2cc(NCCCN3CCOCC3)ccc2S(=O)(=O)N1	7	/	-4	-6	6	-5	/
SMILES	TDP2 inh	HTRA1 inhibitor	mABHD4 FP	TCR CD3 inh	SIAE inh	LEDGF integ inh	HTRA1 conf
CC(=O)NC1(c2nnnn2CCOC(=O)Nc2ccc(Cl)cc2)CCCC1	-3	-1	0	-3	0	7	/
CCN(CC)c1ccc(NC(=O)c2ccccn2)cc1S(=O)(=O)Nc1ccccc1OC	-14	-37	-18	-2	-7	0	/
S=c1[nH]nc(-c2cc(-c3ccccc3)n[nH]2)n1N=Cc1cccc(Oc2ccccc2)c1	-4	/	-5	/	-7	2	/
Fc1ccc(Nc2nc(NCc3cccs3)nc3ccsc23)cc1	2	/	20	0	10	-3	/
CCCCOc1[nH]c2nc(-c3ccco3)n(Cc3ccco3)c(=N)c2c1C#N	7	42*	45*	8	16	19*	-5
Nc1[nH]c2cc(C(F)(F)F)ccc2c1C(=O)NCc1ccc(F)cc1	0	/	-2	/	8	-1	/
Cc1cc(Cl)ccc1OCCCC(=O)NNC(=O)c1ccccc1O	5	39*	1	19	-1	-6	52*
O=c1c(O[C@@H]2O[C@H](CO)C(O)C2O)c(-c2ccc(O)c(O)c2)oc2cc(O)cc(O)c12 (some centres not stated)	/	6	/	/	/	/	/
COc1ccccc1CNc1ccc(N2CCCCC2)cc1	/	57*	/	/	/	/	14
O=C1/C(=C/c2ccccc2)SC(=S)N1C1CCS(=O)(=O)C1 (configuration not stated)	8	5	-2	-3	6	1	/
CCCCC1=CC2=CC(=O)C(C)(OC(=O)C3CCCC3)C(=O)C2=CO1 (configuration not stated)	-2	39*	24	2	5	2	44*
Cc1ccc(CNC(=O)O[C@H]2CC[C@@]34CCCN3C(=O)CCC[C@H]4C2)o1	3	/	-4	/	1	0	/
Cc1nn(-c2ccccc2)c2nc(N)c(C#N)c(-c3ccc(O)c(O)c3)c12	4	74*	1	8	-11	-2	76*
COc1cc(OC)c(NC(=O)c2cncn2-c2ccc(F)cc2)cc1Cl	-15	-2	1	-4	5	-6	/
O=C(NCCc1ccccc1)OCc1cn(Cc2ccc(C(F)(F)F)cc2)nn1	-3	/	5	/	-1	1	/
NC[C@@H]1O[C@H](C23CC4CC(CC(C4)C2)C3)Cc2c1ccc(O)c2O	-7	60*	21	-1	-3	-3	73*
CCn1c(Cc2cccs2)nnc1SCC(=O)Nc1ccc(OCc2ccccc2)cc1	8	/	-6	/	1	0	/
C[C@H]1[C@@H](c2ccccc2)Oc2ccc(Cl)cc2S(=O)(=O)N1Cc1ccc(Cl)cc1	-3	/	-4	-5	-9	3	/
CCNc1ccc(Br)cc(C(=O)/C=C/c2ccc(Cl)cc2)c1=O	/	63*	/	/	/	/	36
